Most compounds without a hit are left out; they make up all but 1.3% or so of the library.
HKDC1 inhibitor = HKDC1 (human) hexokinase inhibition | Q2TB90 | recombinant HKDC1, G6PDH/diaphorase resazurin coupled fluorescence | inhibition, % at 20 µM | actives 0.16% (n = 340,000) | AID 493160;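 active = inhibition above about 35% when tested at 20 µM, limit read from the data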;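 also: plate controls were DMSO wells with enzyme for no effect and DMSO wells lacking enzyme for full effect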
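Material – in-house recombinant HK5 (HKDC1) enzyme · Quantity – HKDC1 at 5 µg/mL · Buffer or medium – pH 8.0 Tris buffer with 10 mM MgCl2 · Reagent – glucose with 1 mM ATP · Dosing – single 20 µM dose · Times – reaction time 90 min, room temperature, protected from light · Technique – resorufin fluorescence at 613 nm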
Diaphorase inh = inhibits diaphorase or chemically oxidizes, flagging diaphorase assay artifacts; diaphorase resazurin-to-resorufin fluorescence, NADH, 16 min; bacterial (C. kluyveri) enzyme, not human; inhibition, % at 20 µM; actives 0.69% (n = 190,000);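 active = primary screen inhibition at 20 µM above a set limit, cut at about 50% in these data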;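 also: plate controls were DMSO with full reaction for no effect and wells lacking NADH for full effect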
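Test system: bacterial diaphorase enzyme (C. kluyveri); Quantity: 0.14 U/mL diaphorase, enzyme working solution; Times: reaction incubation of 16 min at room temperature; Measured by: fluorescence of resorufin formed from resazurin, Ex 544/Em 590 nm; Benchmarks: positive control minus NADH, DMSO neutral control.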
Diaph act CS = activates diaphorase or chemically reduces, flagging diaphorase assay artifacts; Diaphorase/resazurin coupled assay, resorufin fluorescence, 16 min; hits give high values; 1 = vehicle wells, 0 = NADH-free wells; activation factor at 20 µM; actives 0.005% (n = 190,000);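 active = diaphorase activity raised at least twofold by the compound at 20 µM; inactive = activation factor below 2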
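Material: purified diaphorase enzyme from Clostridium kluyveri / Medium: HEPES pH 7.4 buffer with MgCl2 and Tween 20 / Schedule: enzyme reaction of 16 min at room temperature / Measured by: resorufin fluorescence, excitation 544 nm, emission 590 nm / Evaluation: rise in resorufin formation, marking diaphorase activation or chemical reduction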
G6PDH CS = L. mesenteroides G6PDH inhibition counter-screen. Purified L. mesenteroides G6PDH, diaphorase/resazurin coupled fluorescence, 45 min. inhibition, % at 5 µM. actives 0.12% (n = 200,000); in the data active = inhibition above about 50%
PfGluPho inh = PfG6PD (Plasmodium falciparum) enzyme inhibition; inhibition, % at 20 µM; PfGluPho enzyme, NADPH resazurin-diaphorase fluorescence; AID 504690; actives 0.78% (n = 350,000);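 active = inhibition reaching at least a set limit at 20 µM in the primary screen, cut at about 59% in these data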;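 also: 0% = DMSO wells with substrate and 100% = DMSO wells lacking glucose-6-phosphate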
Starred values were filed as active, the others as inactive; / = no result given.

SMILES	HKDC1 inhibitor	Diaphorase inh	Diaph act CS	G6PDH CS	PfGluPho inh
Cc1cc(C(=O)N/N=C/c2cccc([N+](=O)[O-])c2O)n[nH]1	1.6	50.2*	0.5	34.6	-14.9
COc1ccc(OC)c(Nc2nc(=O)c3cccnc3s2)c1	7.8	65.3*	0.3	28.3	56.8
CC(C)c1nc2sc3c(SCC(=O)NCc4ccco4)ncnc3c2c2c1CCC2	15.4	55.5*	0.4	15.5	8.1
O=C1C=C(O)c2c(O)cc(O)c(O)c2C1=O	-0.5	/	/	/	3.9
c1cc2cn[nH]c2cc1NC1CCCCCC1	17.1	72.2*	0.3	32.9	33.6
N#Cc1c2n(c3c(=O)[nH]cnc13)CCCC2	-7.7	-5.6	1.1	2.3	-2.0
S=C(Nc1cccc(Cl)c1)Nc1cccc2cnccc12	18.2	44.9	0.6	27.2	95.4*
C=CCN1[C@@H](Cc2ccccc2)COCCS1(=O)=O	-4.3	/	/	/	-4.6
Cc1ccc(C)c(S(=O)(=O)Nc2ccc(C(N)=O)cc2)c1	-11.5	57.3*	0.4	11.9	6.1
COc1ccc(C(NC(C)=O)c2cc(Cl)c3cccnc3c2O)cc1OC (stereo not drawn)	-22.1	66.5*	0.3	10.0	18.3
Cc1ccc2cc(C)c3nnc(SCC(=O)N4CCN(C(=O)c5ccco5)CC4)n3c2c1	9.7	51.2*	0.5	6.5	33.2
COc1ccccc1NC(=O)N(C)C[C@H]1OCc2cnnn2CCCC(=O)N([C@H](C)CO)C[C@@H]1C	/	/	/	/	-9.4
COCCN=c1scc(-c2ccccc2)n1/N=C/c1c[nH]c2ccccc12	-0.9	20.3	0.8	-16.5	31.4
COc1cc(NCCC(=O)c2cccs2)c(OC)cc1Cl	5.3	40.1	0.6	1.6	44.7
CN1C(=O)/C(=C/c2ccccc2OCc2ccc(C(=O)O)cc2)NC1=S	8.0	58.0*	0.4	12.7	-27.0
Nc1ncc(Br)cc1S(=O)(=O)NCCC(=O)N1CCN(c2ccccc2)CC1	-4.6	/	/	/	-0.8
Cc1ccc(-c2n[nH]c(=S)n2/N=C/C=C/c2ccccc2[N+](=O)[O-])cc1	1.5	55.4*	0.4	0.6	28.4
O=C(NCc1cc([N+](=O)[O-])ccc1O)c1cccc(NS(=O)(=O)c2ccccc2)c1	-0.2	/	/	/	-32.5
COCCN=c1scc(-c2cccs2)n1/N=C/c1ccc(O)c(O)c1O	10.2	68.8*	0.3	-7.3	52.5
CCOC(=O)CC1=CCc2c1ccc(OC)c2OC	-3.3	/	/	/	8.4
COc1ccc(OC)c(N)c1	16.7	30.4	0.7	33.6	62.1*
Cc1ccsc1CN(C)C(=O)CN1C(=O)NC2(CCCc3ccccc32)C1=O (stereo not drawn)	-5.6	/	/	/	3.4
O=C(/C=C/c1ccc(O)c(O)c1)c1ccc(S(=O)(=O)N2CCCCCC2)cc1	-1.8	52.2*	0.5	6.1	-14.3
CCOC(=O)c1cccc(NC(=O)c2cc3ccccc3o2)c1	-4.9	/	/	/	19.2
CNC(=O)CNC(=O)Nc1ccc(Cl)c(Cl)c1	-3.4	67.3*	0.3	7.3	6.4
SMILES	HKDC1 inhibitor	Diaphorase inh	Diaph act CS	G6PDH CS	PfGluPho inh
COc1ccc(/C=C/C(=O)NCC2COc3ccccc3O2)cc1OC (stereo not drawn)	2.4	-9.5	1.1	9.7	0.2
O=C1[C@H]2[C@@H](c3ccccc3)N[C@]3(CCCN(CC4CCCCC4)C3=O)[C@H]2C(=O)N1Cc1ccccc1	/	/	/	/	1.1
OCCN1CCN(Cc2cc(Cl)c3cccnc3c2O)CC1	-0.3	68.7*	0.3	52.7*	18.4
CC(N=Cc1cccc(O)c1O)c1ccccc1 (stereo not drawn)	11.1	50.6*	0.5	51.9*	51.3
Cc1ccc2c(c1)[C@H]1[C@H](CO2)[C@H](c2ccccc2)[C@]2(C)C(=O)Nc3cc(F)ccc3C(=O)N12	-2.5	/	/	/	-1.6
O=C1OC(c2ccc(O)cc2)(c2ccccc2O)c2ccccc21 (stereo not drawn)	-0.3	/	/	/	-33.2
O=C1NC(=S)N/C1=C/c1ccc2ccccc2c1	4.2	/	/	/	-1.5
Cc1ccccc1NC1=C/C(=N\S(=O)(=O)c2cccs2)c2ccccc2C1=O	62.6*	24.2	0.8	55.4*	99.3*
C=CCn1c(SCC(=O)N2N=C(c3ccco3)CC2c2ccco2)nnc1-c1ccncc1 (stereo not drawn)	-8.2	73.5*	0.3	5.5	-3.5

Bioassay records: PubChem, Sanford-Burnham Center for Chemical Genomics
